Measurements from ChEMBL document CHEMBL3992510, “Urea Derivatives of 2-Aryl-benzothiazol-5-amines: A New Class of Potential Drugs for Human African Trypanosomiasis” (J Med Chem, 2017).

Columns and labels:
[1] = system: Trypanosoma brucei brucei; assay: Antitrypanosomal activity against Trypanosoma brucei brucei BF427 assessed as growth inhibition measured after 48 hrs by Alamar blue assay; assay type: functional; settings: BF427, 48 h
Procedure, shortened: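 Bloodstream-form parasites in HMI-9 medium are exposed to serial compound dilutions in triplicate. Viability is read with Alamar Blue at 48 h. EC50 and EC90 come from nonlinear regression. Pentamidine isethionate is the control.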

[2] = system: HepG2; assay: Cytotoxicity against human HepG2 cells assessed as growth inhibition after 48 hrs by Alamar blue assay; assay type: cell-based; settings: for EC50: Homo sapiens, HepG2, 48 h; for EC90: human, hepg2, 48 h
Procedure, shortened: (§1)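 CRL-8155 lymphoblasts or HepG2 hepatocellular carcinoma cells are exposed 48 h to serial compound dilutions in quadruplicate. Growth is read with Alamar Blue, and 50% and 90% inhibitory concentrations come from nonlinear regression. Quinacrine is the control.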

[3] = Selectivity index, ratio of EC50 for human HepG2 cells to EC50 for Trypanosoma brucei brucei BF427; assay type: toxicity; settings: read-out: Ratio EC50
[4] = Selectivity index, ratio of EC50 for human CRL8155 cells to EC50 for Trypanosoma brucei brucei BF427; assay type: toxicity; settings: read-out: Ratio EC50
[5] = Cytotoxicity against human CRL8155 cells assessed as growth inhibition after 48 hrs by Alamar blue assay; assay type: cell-based; settings: for EC50: Homo sapiens, CRL8155, 48 h; for EC90: human, crl8155, 48 h; procedure, shortened: as §1
[6] = system: Liver; assay: Half life in mouse liver microsomes at 1.5 uM in presence of NADPH by liquid chromatography/tandem mass spectrometric analysis; assay type: ADME, microsome
[7] = system: Liver; assay: Half life in human liver microsomes at 1.5 uM in presence of NADPH by liquid chromatography/tandem mass spectrometric analysis; assay type: ADME, microsome
[8] = Drug level in mouse plasma at 5 mg/kg, ip administered as single dose measured at 1 hr post dose by liquid chromatography/tandem mass spectrometric analysis; assay type: ADME, organism-based
Procedure, shortened: (§2)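 Single ip dose of 5 mg/kg in 5% DMSO/7% Tween 80/3% EtOH in 0.9% saline, three mice per compound (six for one compound). At 1 h, plasma is separated by centrifugation and brain homogenized in acetonitrile. Both are quantified by LC-MS/MS, with brain corrected for 3% v/w blood. Brain/plasma ratio is reported as mean ± SEM.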

[9] = Drug level in mouse brain at 5 mg/kg, ip administered as single dose measured at 1 hr post dose by liquid chromatography/tandem mass spectrometric analysis; assay type: ADME, organism-based; settings: read-out: Drug uptake; procedure, shortened: as §2

Work on `O=C(Nc1ccc2sc(-c3ccccc3)nc2c1)N1CC=CCC1` yielded an EC50 [1] of 1.12 µM and an EC90 [1] of 1.35 µM.

For `O=C(Nc1ccc2sc(-c3cccc(F)c3)nc2c1)N1CCCC1`, the EC50 [1] was 0.158 µM, the EC90 [1] was 0.391 µM and the EC50 [2] was > 50 µM. For the same compound, the EC90 [2] was > 50 µM, the selectivity ratio [3] was > 316 and the selectivity ratio [4] was > 316. For the same compound, the EC50 [5] was > 50 µM, the EC90 [5] was > 50 µM and the t1/2 [6] was 12 min. It also gave a t1/2 [7] of 37 min, a concentration at 1 h [8] of 2220 nM and a concentration at 1 h [9] of 2280 nM.

In the case of `O=C(Nc1ccc2sc(-c3cccc(F)c3)nc2c1)N1CCN(C(=O)Nc2ccc3sc(-c4cccc(F)c4)nc3c2)CC1`, the EC50 [1] is reported as > 20 µM and the EC90 [1] is reported as > 20 µM.

With `O=C(Nc1ccc2sc(-c3ccc(F)c(F)c3)nc2c1)N1CCC(F)CC1` the EC50 [1] was 0.341 µM, the EC90 [1] was 0.596 µM and the EC50 [2] was > 50 µM. The EC90 [2] was > 50 µM, the selectivity ratio [3] was > 147 and the selectivity ratio [4] was > 147. The EC50 [5] was > 50 µM, the EC90 [5] was > 50 µM and the concentration at 1 h [8] was 2510 nM. The concentration at 1 h [9] was 2520 nM.

For `O=C(Nc1ccc2sc(-c3ccc(F)cc3)nc2c1)N1CCCC1`, the EC50 [1] was 0.375 µM, the EC90 [1] was 0.895 µM and the EC50 [2] was > 50 µM. The EC90 [2] was > 50 µM, the selectivity ratio [3] was > 133 and the selectivity ratio [4] was > 133. The EC50 [5] was > 50 µM and the EC90 [5] was > 50 µM.

For `N=C(N)c1ccc(OCCCCCOc2ccc(C(=N)N)cc2)cc1`, the EC50 [1] was 0.00105 µM, the EC90 [1] was 0.00354 µM and the EC50 [2] was > 100 µM. The EC90 [2] was > 100 µM, the selectivity ratio [3] was > 93000 and the selectivity ratio [4] was > 43200. For the same compound, the EC50 [5] was 45.4 µM and the EC90 [5] was > 100 µM.

In the case of `Cc1nc2cc(NC(=O)N3CCCC3)ccc2s1`, the EC50 [1] is reported as > 20 µM and the EC90 [1] is reported as > 20 µM.

For `O=C(Nc1ccc2scnc2c1)N1CCCC1`, the EC50 [1] was > 20 µM and the EC90 [1] was > 20 µM.

In the case of `O=C(Nc1ccc2sc(-c3ccc(F)c(F)c3)nc2c1)N1CC[C@@H](F)C1`, the EC50 [1] is reported as 0.326 µM, the EC90 [1] is reported as 0.491 µM and the EC50 [2] is reported as > 50 µM. The selectivity ratio [3] was > 153, the selectivity ratio [4] was > 153 and the EC50 [5] was > 50 µM. The EC90 [5] was > 50 µM, the concentration at 1 h [8] was 1200 nM and the concentration at 1 h [9] was 6350 nM.

In the case of `CC(C)(CNC(=O)c1ccccc1)c1nc(-c2ccccc2)cs1`, the EC50 [1] is reported as > 10 µM and the EC90 [1] is reported as > 10 µM.

With `O=C(Nc1ccc2nc(-c3ccc(F)c(F)c3)sc2c1)N1CCC(F)C1` (stereo not given) the EC50 [1] was > 20 µM and the EC90 [1] was > 20 µM.

In the case of `O=C1CCN(C(=O)NCCc2nc(-c3cccc(F)c3)cs2)CC1`, the EC50 [1] is reported as 0.667 µM, the EC90 [1] is reported as 0.813 µM and the EC50 [2] is reported as > 50 µM. For the same compound, the EC90 [2] was > 50 µM, the selectivity ratio [3] was > 75 and the selectivity ratio [4] was > 75. For the same compound, the EC50 [5] was > 50 µM and the EC90 [5] was > 50 µM.

In the case of `O=C(Nc1ccc2sc(-c3ccccc3)nc2c1)c1cscn1`, the EC50 [1] is reported as > 10 µM and the EC90 [1] is reported as > 10 µM.

For `O=C(Nc1ccc2sc(-c3ccccc3)nc2c1)c1nccs1`, the EC50 [1] was 5.86 µM and the EC90 [1] was > 10 µM.

With `O=C(Nc1ccc2sc(-c3ccccc3F)nc2c1)N1CCCC1` the EC50 [1] was 0.983 µM, the EC90 [1] was 1.24 µM and the EC50 [2] was > 50 µM. For the same compound, the EC90 [2] was > 50 µM, the selectivity ratio [3] was > 51 and the selectivity ratio [4] was > 51. For the same compound, the EC50 [5] was > 50 µM and the EC90 [5] was > 50 µM.

`O=C(Nc1ccc2sc(-c3ccc(F)cc3F)nc2c1)N1CCCC1` gave an EC50 [1] of 0.929 µM and an EC90 [1] of 1.48 µM.

For `O=C(Nc1ccc2oc(-c3ccccc3)nc2c1)c1ccccc1`, the EC50 [1] was > 10 µM, the EC90 [1] was > 10 µM and the t1/2 [6] was 17 min. The t1/2 [7] was 60 min.

For `CC(C)(Cc1csc(-c2ccccc2)n1)NC(=O)N1CCCC1`, the EC50 [1] was > 10 µM and the EC90 [1] was > 10 µM.

In the case of `O=C(Nc1ccc2sc(-c3ccccc3)nc2c1)c1cccs1`, the EC50 [1] is reported as 0.882 µM, the EC90 [1] is reported as 2.13 µM and the EC50 [2] is reported as > 50 µM. For the same compound, the EC90 [2] was > 50 µM, the selectivity ratio [3] was > 57 and the selectivity ratio [4] was > 57. The EC50 [5] was > 50 µM and the EC90 [5] was > 50 µM.

With `O=C(Nc1ccc2sc(-c3cccc(F)c3)nc2c1)N1CCCCC1` the EC50 [1] was 0.174 µM, the EC90 [1] was 0.602 µM and the EC50 [2] was > 50 µM. For the same compound, the EC90 [2] was > 50 µM, the selectivity ratio [3] was > 287 and the selectivity ratio [4] was > 287. The EC50 [5] was > 50 µM, the EC90 [5] was > 50 µM and the t1/2 [6] was 11 min. It also gave a t1/2 [7] of 8.9 min.

For `CC(C)(Cc1csc(-c2ccccc2)n1)NC(=O)c1ccccc1`, the EC50 [1] was > 10 µM and the EC90 [1] was > 10 µM.

Work on `COC1CCN(C(=O)Nc2ccc3sc(-c4ccc(F)c(F)c4)nc3c2)C1` (stereo not given) yielded an EC50 [1] of 3.05 µM and an EC90 [1] of 4.59 µM.

For `CC(C)(Cc1csc(-c2ccccc2)n1)NC(=O)N1CCCCCC1`, the EC50 [1] was > 10 µM and the EC90 [1] was > 10 µM.

`O=C(NCCc1nc(-c2ccccc2)cs1)N1CCCCCC1` gave an EC50 [1] of 0.11 µM and an EC90 [1] of 0.236 µM.

`CN1CCN(C(=O)Nc2ccc3sc(-c4cccc(F)c4)nc3c2)CC1` gave an EC50 [1] of 3.15 µM and an EC90 [1] of 7.55 µM.
